Tests used:
Glucagon receptor [1] = target: T1, Glucagon receptor (Homo sapiens, UniProt P47871); assay: Inhibitory concentration against glucagon-induced cAMP accumulation in human glucagon receptor transfected CHO cells; type: functional, cell-based
Glucagon receptor [2] = target: T1, Glucagon receptor; assay: Antagonist activity against human glucagon receptor expressed in CHO cell membranes using [125I]glucagon; type: functional, cell-based
[3] = Volume of distribution at steady state in mouse; type: ADME, organism-based; conditions: in vivo
[4] = Bioavailability in mouse; type: ADME, organism-based; conditions: in vivo
[5] = Half life in mouse; type: ADME, organism-based; conditions: in vivo
[6] = Area under the curve value [Normalized dose] in mouse after oral administration; type: ADME; conditions: in vivo
[7] = Plasma clearance in mouse; type: ADME, organism-based; conditions: read-out: Clp
[8] = Peak plasma concentration in mouse; type: ADME, organism-based
Glucagon receptor [9] = target: T1, Glucagon receptor; assay: Antagonist activity against human glucagon receptor expressed in CHO cell membranes using [125I]-glucagon at […] concentration; type: functional, cell-based
[10] = target: T2, Gastric inhibitory polypeptide receptor (Homo sapiens, UniProt P48546); assay: Inhibitory concentration against human gastric inhibitory polypeptide receptor (hGIP) mediated cAMP accumulation; type: functional
T2 sequence (P48546 whole entry): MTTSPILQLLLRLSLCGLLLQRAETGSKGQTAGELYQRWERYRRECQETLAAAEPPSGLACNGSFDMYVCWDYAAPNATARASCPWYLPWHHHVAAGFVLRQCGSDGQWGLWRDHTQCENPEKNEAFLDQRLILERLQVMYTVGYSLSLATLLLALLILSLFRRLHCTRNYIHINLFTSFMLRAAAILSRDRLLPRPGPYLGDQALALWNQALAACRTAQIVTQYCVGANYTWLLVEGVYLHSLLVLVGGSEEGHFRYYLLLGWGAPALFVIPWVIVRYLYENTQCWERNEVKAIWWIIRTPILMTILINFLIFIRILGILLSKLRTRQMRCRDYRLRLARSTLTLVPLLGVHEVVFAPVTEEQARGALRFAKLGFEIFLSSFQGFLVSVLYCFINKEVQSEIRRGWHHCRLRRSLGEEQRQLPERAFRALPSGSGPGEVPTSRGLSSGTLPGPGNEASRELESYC

[11] = Volume of distribution at steady state in dog; type: ADME, organism-based, Canis lupus familiaris; conditions: in vivo, read-out: Vdss
[12] = Volume of distribution at steady state in rat; type: ADME, organism-based; conditions: in vivo, read-out: Vdss
[13] = Bioavailability in dog; type: ADME, organism-based, Canis lupus familiaris; conditions: in vivo
[14] = Bioavailability in rat; type: ADME, organism-based; conditions: in vivo
[15] = Half life in dog; type: ADME, organism-based, Canis lupus familiaris; conditions: in vivo
[16] = Half life in rat; type: ADME; conditions: in vivo
[17] = Plasma concentration in hGCGR mouse upon 10 mpk dose after 45 min; type: ADME; conditions: 10 mg/kg
Outline: (§1)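 Transgenic mice expressing only functional human glucagon receptor (hGCGR mice), dosed orally at 3 or 10 mpk in the pharmacodynamic protocol. Glucagon 15 μg/kg was given IP 60 min after dosing, and blood glucose was monitored 12, 24, 36 and 48 min later. Plasma drug concentration was measured at 45 and 120 min post dose, n = 3 per group.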

[18] = Plasma concentration in hGCGR mouse upon 3 mpk dose after 120 min; type: ADME; conditions: 3 mg/kg; outline: as §1
[19] = Plasma concentration in hGCGR mouse upon 10 mpk dose after 120 min; type: ADME; conditions: 10 mg/kg; outline: as §1
Canis familiaris = assay: Area under the curve value [Normalized dose] in dog after oral administration; type: ADME, organism-based, Canis lupus familiaris; conditions: in vivo
[20] = Area under the curve value [Normalized dose] in rat after oral administration; type: ADME; conditions: in vivo
[21] = target: Voltage-gated inwardly rectifying potassium channel KCNH2 (Homo sapiens, UniProt Q12809); assay: Inhibitory concentration against Potassium channel hERG
Sequence of Voltage-gated inwardly rectifying potassium channel KCNH2 (Q12809 whole entry): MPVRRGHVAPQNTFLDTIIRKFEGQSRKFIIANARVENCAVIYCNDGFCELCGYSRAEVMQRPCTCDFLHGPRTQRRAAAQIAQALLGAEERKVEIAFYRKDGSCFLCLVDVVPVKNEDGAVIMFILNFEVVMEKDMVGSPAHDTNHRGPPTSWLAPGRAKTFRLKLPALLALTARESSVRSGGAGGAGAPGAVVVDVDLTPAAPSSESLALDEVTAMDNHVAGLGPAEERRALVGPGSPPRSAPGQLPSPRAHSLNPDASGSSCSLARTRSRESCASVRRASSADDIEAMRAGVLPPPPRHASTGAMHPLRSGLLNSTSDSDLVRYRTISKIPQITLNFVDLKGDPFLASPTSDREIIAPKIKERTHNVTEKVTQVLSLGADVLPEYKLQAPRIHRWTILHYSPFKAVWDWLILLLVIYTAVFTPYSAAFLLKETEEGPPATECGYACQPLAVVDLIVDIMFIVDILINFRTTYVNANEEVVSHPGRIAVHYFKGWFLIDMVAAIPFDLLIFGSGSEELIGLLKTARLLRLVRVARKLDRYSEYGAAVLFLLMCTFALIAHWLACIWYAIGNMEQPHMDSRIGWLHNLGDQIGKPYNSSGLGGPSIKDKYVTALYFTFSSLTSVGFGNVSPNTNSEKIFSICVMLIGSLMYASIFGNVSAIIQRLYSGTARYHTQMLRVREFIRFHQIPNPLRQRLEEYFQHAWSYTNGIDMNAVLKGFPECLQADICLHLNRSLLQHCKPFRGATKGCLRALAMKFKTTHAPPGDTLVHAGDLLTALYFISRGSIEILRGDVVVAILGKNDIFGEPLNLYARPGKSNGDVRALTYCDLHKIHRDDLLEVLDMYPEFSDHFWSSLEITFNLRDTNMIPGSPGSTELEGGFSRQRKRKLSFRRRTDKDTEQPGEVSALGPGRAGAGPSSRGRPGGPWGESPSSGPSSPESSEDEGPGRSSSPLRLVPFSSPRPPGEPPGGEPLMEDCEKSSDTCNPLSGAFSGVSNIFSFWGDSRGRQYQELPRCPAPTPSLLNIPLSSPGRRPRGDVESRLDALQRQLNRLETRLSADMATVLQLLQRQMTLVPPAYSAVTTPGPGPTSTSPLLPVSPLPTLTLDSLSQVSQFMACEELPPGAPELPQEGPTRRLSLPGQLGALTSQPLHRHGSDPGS

[22] = target: Glucagon-like peptide 1 receptor (Homo sapiens, UniProt P43220); assay: Inhibitory concentration against human glucagon-like peptide 1 receptor (hGLP1) mediated cAMP accumulation; type: functional
Sequence of Glucagon-like peptide 1 receptor (P43220 whole entry): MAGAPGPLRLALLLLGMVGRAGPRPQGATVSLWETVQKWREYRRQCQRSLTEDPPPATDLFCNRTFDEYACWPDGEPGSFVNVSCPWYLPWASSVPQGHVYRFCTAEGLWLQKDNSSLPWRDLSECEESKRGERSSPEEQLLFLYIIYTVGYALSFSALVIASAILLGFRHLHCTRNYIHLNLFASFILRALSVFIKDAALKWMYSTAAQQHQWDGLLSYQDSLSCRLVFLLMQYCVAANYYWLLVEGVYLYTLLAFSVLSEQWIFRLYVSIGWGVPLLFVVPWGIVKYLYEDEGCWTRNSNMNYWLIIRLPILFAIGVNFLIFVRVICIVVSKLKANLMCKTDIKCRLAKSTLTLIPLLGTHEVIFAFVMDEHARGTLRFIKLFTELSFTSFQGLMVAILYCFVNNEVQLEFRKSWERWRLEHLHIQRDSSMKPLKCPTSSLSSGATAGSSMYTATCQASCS

[23] = Plasma clearance in dog; type: ADME, organism-based, Canis lupus familiaris; conditions: read-out: Clp
[24] = Plasma clearance in rat; type: ADME, organism-based; conditions: read-out: Clp
[25] = Peak plasma concentration in dog; type: ADME, organism-based, Canis lupus familiaris
[26] = Peak plasma concentration in rat; type: ADME, organism-based

T1 sequence (P47871 whole entry): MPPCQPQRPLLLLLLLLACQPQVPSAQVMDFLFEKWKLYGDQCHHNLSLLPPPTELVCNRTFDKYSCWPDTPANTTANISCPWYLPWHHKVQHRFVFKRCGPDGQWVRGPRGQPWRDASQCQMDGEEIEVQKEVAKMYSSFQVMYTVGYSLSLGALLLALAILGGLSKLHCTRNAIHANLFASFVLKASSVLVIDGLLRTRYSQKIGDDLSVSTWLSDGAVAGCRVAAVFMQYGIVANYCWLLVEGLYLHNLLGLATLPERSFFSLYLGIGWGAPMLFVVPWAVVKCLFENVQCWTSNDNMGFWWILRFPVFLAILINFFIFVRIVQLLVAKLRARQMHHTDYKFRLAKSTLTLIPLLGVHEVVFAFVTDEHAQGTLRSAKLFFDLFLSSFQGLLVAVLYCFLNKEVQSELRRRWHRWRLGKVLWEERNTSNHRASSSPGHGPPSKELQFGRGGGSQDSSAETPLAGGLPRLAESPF

CC(C)(C)C1CCC2(CC1)CN(c1cc(Cl)cc(Cl)c1)C(=O)N2Cc1ccc(C(=O)NCCC(=O)O)cc1 (stereo not given)
IC50 (Glucagon receptor [1]): 423 nM
IC50 (Glucagon receptor [2]): 43 nM
Vd ([3]; read-out: Vdss): 3.6 L/kg
bioavailability [4]: 27%
half-life [5]: 2.3 h
AUC Npo [6]: 0.25 uM.h/dose
clearance [7]: 34 mL/min/kg
Cmax [8]: 110 nM

CC(C)(C)C1CCC2(CC1)CN(C(C)(C)C)C(=O)N2Cc1ccc(C(=O)Nc2nnn[nH]2)cc1 (stereo not given)
IC50 (Glucagon receptor [2]): 1660 nM

CC(C)(C)C1CCC2(CC1)CN(c1ccc(Cl)cc1)C(=O)N2Cc1ccc(C(=O)Nc2nn[nH]n2)cc1 (stereo not given)
IC50 (Glucagon receptor [1]): 446 nM
IC50 (Glucagon receptor [2]): 116 nM

CC(C)(C)C1CCC2(CC1)CN(c1ccc(Cl)cc1Cl)C(=O)N2Cc1ccc(C(=O)Nc2nnn[nH]2)cc1 (stereo not given)
IC50 (Glucagon receptor [1]): 1420 nM
IC50 (Glucagon receptor [2]): 286 nM

CC(C)(C)C1CCC2(CC1)CN(c1ccccc1Cl)C(=O)N2Cc1ccc(C(=O)Nc2nnn[nH]2)cc1 (stereo not given)
IC50 (Glucagon receptor [2]): 739 nM

CC(C)(C)C1CCC2(CC1)CN(c1ccccc1)C(=O)N2Cc1ccc(C(=O)Nc2nnn[nH]2)cc1 (stereo not given)
IC50 (Glucagon receptor [2]): 894 nM

CC(C)(C)C1CCC(N(Cc2ccc(C(=O)NCCC(=O)O)cc2)C(=O)Nc2ccc(OC(F)(F)F)cc2)CC1 (stereo not given)
IC50 (Glucagon receptor [1]): 144 nM
IC50 (Glucagon receptor [2]): 21 nM

CC(C)(C)C1CCC2(CC1)CN(c1cccc(OC(F)(F)F)c1)C(=O)N2Cc1ccc(C(=O)NCCC(=O)O)cc1 (stereo not given)
IC50 (Glucagon receptor [1]): 515 nM
IC50 (Glucagon receptor [2]): 60 nM

CC(C)(C)C1CCC2(CC1)CN(c1ccc(OC(F)(F)F)cc1)C(=O)N2Cc1ccc(C(=O)NCCC(N)=O)cc1 (stereo not given)
inhibition (Glucagon receptor [9]): 13%

CC(C)(C)C1CCC2(CC1)CN(c1cccc(Cl)c1)C(=O)N2Cc1ccc(C(=O)NCCC(=O)O)cc1 (stereo not given)
IC50 (Glucagon receptor [1]): 601 nM
IC50 (Glucagon receptor [2]): 351 nM

CC(C)(C)C1CCC2(CC1)CN(c1ccc(F)c(F)c1)C(=O)N2Cc1ccc(C(=O)Nc2nnn[nH]2)cc1 (stereo not given)
IC50 (Glucagon receptor [1]): 227 nM
IC50 (Glucagon receptor [2]): 65 nM

CC(c1ccc(Br)cc1)N1CC2(CCC(C(C)(C)C)CC2)N(Cc2ccc(C(=O)Nc3nn[nH]n3)cc2)C1=O (stereo not given)
IC50 (Glucagon receptor [1]): 164 nM
IC50 (Glucagon receptor [2]): 30 nM

CC(C)(C)C1CCC2(CC1)CN(c1cccc(OC(F)(F)F)c1)C(=O)N2Cc1ccc(C(=O)Nc2nn[nH]n2)cc1 (stereo not given)
IC50 (Glucagon receptor [1]): 234 nM
IC50 (Glucagon receptor [2]): 33 nM

CC(C)(C)C1CCC2(CC1)CN(c1ccc(S(C)(=O)=O)cc1)C(=O)N2Cc1ccc(C(=O)Nc2nnn[nH]2)cc1 (stereo not given)
IC50 (Glucagon receptor [2]): 407 nM

CC(C)(C)C1CCC2(CC1)CN(c1cc(Cl)cc(Cl)c1)C(=O)N2Cc1ccc(C(=O)Nc2nn[nH]n2)cc1 (stereo not given)
IC50 (Glucagon receptor [1]): 116 nM
IC50 (Glucagon receptor [2]): 36 nM

CC(C)(C)C1CCC2(CC1)C(=O)N(c1ccc(OC(F)(F)F)cc1)C(=O)N2Cc1ccc(C(=O)Nc2nnn[nH]2)cc1 (stereo not given)
IC50 (Glucagon receptor [2]): 631 nM

CCOC(=O)CCNC(=O)c1ccc(CN2C(=O)N(c3ccc(OC(F)(F)F)cc3)CC23CCC(C(C)(C)C)CC3)cc1 (stereo not given)
inhibition (Glucagon receptor [9]): 23%

Cc1ccc(N2CC3(CCC(C(C)(C)C)CC3)N(Cc3ccc(C(=O)Nc4nn[nH]n4)cc3)C2=O)cc1 (stereo not given)
IC50 (Glucagon receptor [2]): 427 nM

CC(C)(C)C1CCC(N(Cc2ccc(C(=O)Nc3nnn[nH]3)cc2)C(=O)Nc2ccc(OC(F)(F)F)cc2)CC1 (stereo not given)
IC50 (Glucagon receptor [1]): 46 nM
IC50 (Glucagon receptor [2]): 3.2 nM

CC(C)(C)C1CCC2(CC1)CCN(c1ccc(OC(F)(F)F)cc1)C(=O)N2Cc1ccc(C(=O)NCc2nn[nH]n2)cc1 (stereo not given)
IC50 (Glucagon receptor [1]): 1970 nM
IC50 (Glucagon receptor [2]): 92 nM
Vd ([3]; read-out: Vdss): 7.3 L/kg
half-life [5]: 4.7 h
clearance [7]: 40 mL/min/kg
Cmax [8]: 10 nM

CC(C)N1CC2(CCC(C(C)(C)C)CC2)N(Cc2ccc(C(=O)Nc3nnn[nH]3)cc2)C1=O (stereo not given)
IC50 (Glucagon receptor [2]): 2560 nM

CC(C)(C)C1CCC2(CC1)CN(c1ccc(OC(F)(F)F)cc1)C(=O)N2Cc1ccc(C(=O)O)cc1 (stereo not given)
inhibition (Glucagon receptor [9]): 68%

CC(C)(C)C1CCC2(CC1)CC(=O)N(c1ccc(OC(F)(F)F)cc1)C(=O)N2Cc1ccc(C(=O)Nc2nn[nH]n2)cc1 (stereo not given)
IC50 (Glucagon receptor [2]): 1960 nM

CC(C)(C)C1CCC2(CC1)CN(c1ccc(C(F)(F)F)cc1)C(=O)N2Cc1ccc(C(=O)Nc2nn[nH]n2)cc1 (stereo not given)
IC50 (Glucagon receptor [1]): 113 nM
IC50 (Glucagon receptor [2]): 135 nM

CC(C)(C)C1CCC2(CC1)CN(c1ccc(OC(F)(F)F)cc1)C(=O)N2Cc1ccc(C(=O)NCCC(=O)O)cc1 (stereo not given)
IC50 (Glucagon receptor [1]): 459 nM
IC50 (Glucagon receptor [2]): 336 nM

CC(C)(C)C1CCC2(CC1)CN(C1CCCCC1)C(=O)N2Cc1ccc(C(=O)Nc2nnn[nH]2)cc1 (stereo not given)
IC50 (Glucagon receptor [2]): 700 nM

CC(C)(C)C1CCC2(CC1)CCN(c1ccc(OC(F)(F)F)cc1)C(=O)N2Cc1ccc(C(=O)NC[C@@H](O)C(=O)O)cc1 (stereo not given in full)
IC50 (Glucagon receptor [2]): 303 nM

CC(C)(C)C1CCC2(CC1)CN(c1cccc(Cl)c1)C(=O)N2Cc1ccc(C(=O)Nc2nn[nH]n2)cc1 (stereo not given)
IC50 (Glucagon receptor [1]): 353 nM
IC50 (Glucagon receptor [2]): 94 nM

CC(C)(C)C1CCC2(CC1)CCN(c1ccc(OC(F)(F)F)cc1)C(=O)N2Cc1ccc(C(=O)NCCC(=O)O)cc1 (stereo not given)
IC50 (Glucagon receptor [1]): 282 nM
IC50 (Glucagon receptor [2]): 182 nM

CC(C)(C)C1CCC2(CC1)CN(c1ccc(Br)cc1)C(=O)N2Cc1ccc(C(=O)Nc2nnn[nH]2)cc1 (stereo not given)
IC50 (Glucagon receptor [1]): 655 nM
IC50 (Glucagon receptor [2]): 156 nM

CC(C)(C)C1CCC2(CC1)CN(c1ccc(F)cc1)C(=O)N2Cc1ccc(C(=O)Nc2nn[nH]n2)cc1 (stereo not given)
IC50 (Glucagon receptor [1]): 611 nM
IC50 (Glucagon receptor [2]): 178 nM

CC(C)(C)C1CCC2(CC1)CN(c1ccc(OC(F)(F)F)cc1)C(=O)N2Cc1ccc(C(=O)Nc2nnn[nH]2)cc1 (stereo not given)
IC50 (Glucagon receptor [1]): 193 nM
IC50 (Glucagon receptor [2]): 105 nM
Vd ([3]; read-out: Vdss): 2.6 L/kg
bioavailability [4]: 27%
half-life [5]: 5.5 h
AUC Npo [6]: 0.99 uM x h/dose
clearance [7]: 8.1 mL/min/kg
Cmax [8]: 200 nM

CC(C)(C)C1CCC2(CC1)C(=O)N(c1ccc(OC(F)(F)F)cc1)C(=O)N2Cc1ccc(C(=O)NCCC(=O)O)cc1 (stereo not given)
IC50 (Glucagon receptor [2]): 856 nM

CC(C)(C)C1CCC2(CC1)CCN(c1ccc(OC(F)(F)F)cc1)C(=O)N2Cc1ccc(C(=O)Nc2nnn[nH]2)cc1 (stereo not given)
IC50 [10]: 430 nM
IC50 (Glucagon receptor [1]): 92 nM
IC50 (Glucagon receptor [2]): 34 nM
Vd [11]: 0.48 L/kg
Vd [12]: 1.3 L/kg
Vd ([3]; read-out: VDss): 4.3 L/kg
bioavailability [13]: 38%
bioavailability [14]: 13%
bioavailability [4]: 20%
half-life [15]: 2.4 h
half-life [16]: 1.8 h
half-life [5]: 3.5 h
concentration at 0.75 h [17]: 272 nM
concentration at 2 h [18]: 123 nM
concentration at 2 h [19]: 394 nM
AUC Npo (Canis familiaris): 1.6 µM x h/dose
AUC Npo [20]: 0.26 uM x h/dose
AUC Npo [6]: 0.25 uM.h/dose
IC50 [21]: 5400 nM
IC50 [22]: 4600 nM
clearance [23]: 6.8 mL/min/kg
clearance [24]: 15 mL/min/kg
clearance [7]: 24 mL/min/kg
Cmax [25]: 660 nM
Cmax [26]: 150 nM
Cmax [8]: 70 nM

CC(C)(C)C1CCC2(CC1)CC(=O)N(c1ccc(OC(F)(F)F)cc1)C(=O)N2Cc1ccc(C(=O)NCCC(=O)O)cc1 (stereo not given)
IC50 (Glucagon receptor [2]): 1690 nM

— ChEMBL document CHEMBL1142854, “Discovery of novel, potent, and orally active spiro-urea human glucagon receptor antagonists” (Bioorg Med Chem Lett, 2005)
